Assay outcomes as filed in PubChem BioAssay.
The list is not random: actives were taken first. Their share in the collection is about 2.3%.
PfHsp90 set2: growth inhibition of PfHsp90-expressing yeast, primary screen, antimalarial PfHsp90 inhibitor project, S. cerevisiae, BacTiter-Glo luminescence, single point, set 2; BacTiter-Glo ATP, 48 h; yeast lacking PDR1 and PDR3 efflux regulators; inhibition, % at 9.4 µM; actives 0.32% (n = 310,000);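 active = every replicate shows inhibition above about 80%, whatever the replicate mean, limit read from the data; inconclusive = mean inhibition reaches the set limit but some replicate falls short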;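 note: 0% = DMSO neutral controls and 100% = 20 µM radicicol positive controls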
Rtt109 Vps75: inhibitors of C. albicans Rtt109/Vps75 HAT, primary screen, biochemical, ThioGlo CoA-SH fluorescence, plate reader; inhibition, % at 34.9 µM; purified Rtt109/Vps75, 4 h; actives 0.16% (n = 330,000);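 active = inhibition of at least 50% in every replicate; inconclusive = best replicate reaches 50% inhibition but some replicates fall short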
Target sequence (Q5AAJ8 whole entry, looked up): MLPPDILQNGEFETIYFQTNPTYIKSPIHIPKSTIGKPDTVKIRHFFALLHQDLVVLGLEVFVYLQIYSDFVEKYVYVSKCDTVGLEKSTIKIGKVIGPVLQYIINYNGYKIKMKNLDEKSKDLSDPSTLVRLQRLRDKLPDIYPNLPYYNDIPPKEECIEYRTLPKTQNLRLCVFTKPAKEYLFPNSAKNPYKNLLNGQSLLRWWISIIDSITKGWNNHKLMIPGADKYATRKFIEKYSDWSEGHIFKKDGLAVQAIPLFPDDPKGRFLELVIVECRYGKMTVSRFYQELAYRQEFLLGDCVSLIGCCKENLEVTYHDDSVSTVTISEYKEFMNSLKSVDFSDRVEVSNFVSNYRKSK
N-glyco inh: increase of ERlucT glycosylation luciferase signal, primary screen, N-linked glycosylation inhibitor project, D54 ERlucT cells, luminescence, set 2 | D54 ERlucT glycosylation luciferase reporter, 24 h; percent of 100 nM tunicamycin response | actives 0.23% (n = 360,000) | reporter increase, % at 12.5 µM;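 active = mean luciferase reporter signal, scaled so untreated is 0 and the glycosylation-blocking control 100, at or above a set limit in every replicate; inconclusive = mean reaches the limit but not every replicate does; inactive = mean below the limit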;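 note: luciferase carries N-glycosylation sites so blocking glycosylation raises the light; 0% = median of neutral control wells and 100% = median of 100 nM tunicamycin wells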
PAX8 inh HTS: inhibitors of PAX8-driven TPO luciferase reporter, primary screen, RMG-I cells, single concentration; SteadyGlo, 24 h; inhibition, % at 12.6 µM; actives 1.2% (n = 360,000); AID 652154, 2013;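 active = mean replicate inhibition at least 60% with every replicate also reaching 60%; inconclusive = only one of the two criteria is met; inactive = mean below 60% and not all replicates reaching 60%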;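 note: luciferase light reporting Pax8 driven TPO promoter activity; plate controls were median of neutral control wells for no effect and mitoxantrone controls for full effect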
Env fusion inh: inhibitors of HIV-1 Env-driven cell-cell fusion, primary screen, HeLa-JRFL effector, CEM21 target cells, luciferase; inhibition, % at 12.3 µM; AID 651610, 2012; actives 1.1% (n = 360,000);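 active = mean replicate inhibition score of at least 50 and every replicate individually at or above 50; inconclusive = only one of the two criteria met; inactive = mean below 50 and not all replicates reaching 50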;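 note: 0% = plate neutral controls and 100% = maraviroc near 300 nM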
Arr AP2 block: inhibitors of beta-arrestin/AP2 binding, primary screen, biochemical, GPCR trafficking, flow cytometry. beta-arrestin 1 C-terminal peptide binding to AP2 beta2-adaptin appendage (human). FITC-arrestin peptide / GST-AP2 beads; AP2 beta2 appendage carries R879A mutation. inhibition, % at 10 µM. actives 0.31% (n = 340,000);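 active = inhibition above a set limit, near 3 SD of compounds lacking own fluorescence, cut at about 54% in these data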;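 note: plate controls were DMSO wells for no effect and 5 µM unlabelled arrestin peptide for full effect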
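System: GST-tagged AP2 beta2-adaptin appendage (R879A) on 4 µm glutathione beads / Reagent: FITC-arrestin peptide, 50 nM / Detection: HyperCyt-sampled flow cytometry, FL1 channel, ex 488/em 535 nm / Timing: 12 min plus 1 h, RT / Buffer or medium: PBS plus Tween 20 (0.05%) and BSA (0.1%)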
Active calls of the source: *; i = inactive; ? = inconclusive; / = not tested or not shown; ! = not active in a repeat; [ ] = dose if it differs, or a comment.

SMILES | PfHsp90 set2 | Rtt109 Vps75 | N-glyco inh | PAX8 inh HTS | Env fusion inh | Arr AP2 block
O=C(N[C@H]1C=C[C@@H](CC(=O)N2CCc3ccccc3C2)O[C@@H]1CO)C1CCC1 | / | / | / | 11 | 5[16.7 µM] | /
FC(F)(F)COc1nc(N2CCOCC2)nc(N(c2ccccc2)c2ccccc2)n1 | 2 | -12 | -9 | / | 76* | -2
CN(Cc1ccco1)c1ncnc2ccc(-c3ccc4c(c3)OCO4)cc12 | -10 | 0 | -8 | 6 | / | 4
CC(C)n1c(/C=C/[C@H](O)C[C@H](O)CC(=O)O)c(-c2ccc(F)cc2)c2ccccc21 | -18 | 1 | 104* | / | / | -6
C[C@@H]1CN([C@H](C)CO)C(=O)c2cc(NS(=O)(=O)c3ccccc3)ccc2O[C@@H](C)CCCCO[C@@H]1CN(C)Cc1ccc(Cl)c(Cl)c1 | / | / | / | 102*! | 69*![16.7 µM] | /
CN1c2ccc(-c3ccccc3F)cc2[C@H]2[C@H](CCN2C(=O)c2ccccn2)[C@@H]1CO | / | / | / | -133 | / | /
CCOc1ccc(Nc2nc(N)c([N+](=O)[O-])c(NCc3ccccc3)n2)cc1 | -17 | -1 | -3 | -14 | -9 | 40
COc1cccc(-c2ccc3c(c2)[C@H]2[C@H](CCN2C(=O)C2CCOCC2)[C@@H](CO)N3)c1 | / | / | / | 12 | / | /
C[C@H](CO)N1C[C@H](C)[C@@H](CN(C)S(=O)(=O)c2cccs2)OCCCC[C@H](C)Oc2ccc(NC(=O)C3CCCCC3)cc2C1=O | / | / | / | / | -45[16.7 µM] | /
COc1ccc(C(C#N)=C2C=CC(=NO)C=C2)cc1 | 115* | 10 | 6 | -35 | 5 | -16
CCc1ccc(-c2cn3nc(C)c(C)nc3n2)cc1 | 19 | i | -22 | / | 76* | 9
COc1ccc(C(=O)Nc2cc(C(=O)c3ccccc3)c(C)oc2=O)cc1 | 117* | 0 | 2 | / | -73 | 9
CSc1cccc(NC(=O)C2CCCN2S(=O)(=O)c2ccc(Br)s2)c1 (centres undefined) | / | -7 | -1 | / | 60* | 10
Cc1cccc(C)c1NC(=O)CN(C)C(=O)c1cc(S(=O)(=O)N2CCOCC2)ccc1N1CCCC1 | 2 | 0 | 2 | 8 | 6 | 47
O=C(Nc1ccc(Oc2c(F)c(F)c(F)c(F)c2F)cc1)OC1CCN2Cc3ccccc3N=C12 (centres undefined) | 7 | 6 | 29* | / | / | 35
COc1cccc(NC(=O)N2C[C@@H](O)COC[C@@H]3O[C@@H](CC(=O)NC4Cc5ccccc5C4)CC[C@H]32)c1 | / | / | / | -2 | -10[16.7 µM] | /
COc1ccc2ccccc2c1/C=N/Nc1ccc(Cl)c(C(=O)O)c1 | 9 | 9 | 7 | -34 | -23 | 5
CCS(=O)(=O)N1Cc2ccccc2CC1C(=O)NC(C)C12CC3CC(CC(C3)C1)C2 (centres undefined) | -13 | 9 | -6 | 13 | 102* | -5
CN(C)C(=O)[C@@H]1[C@@H](CO)[C@@H]2Cn3c(ccc(C4=CCCC4)c3=O)[C@@H]2N1C(=O)Cc1cccnc1 | / | / | / | 6 | / | /
C[C@@H]1CN([C@@H](C)CO)C(=O)c2cc(NC(=O)c3ccncc3)ccc2O[C@@H](C)CCCCO[C@H]1CN(C)CC1CCCCC1 | / | / | / | 2 | 0[16.7 µM] | /
CC(=O)N1CCN(c2ncnc3ccccc23)CC1 | 1 | 58* | -6 | 9 | 40 | -5
Clc1ccc2nc(-c3ccc4c(c3)OCO4)cn2c1 | -15 | 2 | -16 | 17 | -129 | 8
CC1(Cc2ccccc2OC(F)(F)F)C(=O)Nc2cc(-c3ccccc3Cl)ccc21 (centres undefined) | / | / | -2 | 10 | 56* | /
